21 compounds from ChEMBL document CHEMBL1125084, “Synthesis and evaluation of a series of aryl[e]fused pyrazolo[4,3-c]pyridines with potential anxiolytic activity” (J Med Chem, 1990) can be followed below.

Active and inactive are the calls of the source. Some results are limits rather than exact numbers.

The subject of assay [1] is Rattus norvegicus. Briefly: Compound was administered at a dose of 2.5 mg/Kg intraperitoneally and was evaluated for shock induced suppression of drinking by rat vogel test and number of shocks taken were reported. In kind it is functional. Summed up: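 Rats had water for a 4-h period, then water was withdrawn overnight. On test day, after 30 s of free drinking, a 0.225 mA footshock lasting 0.5 s was given for every 5 s of accumulated drinking in a 3-min session. Drug was given ip to groups of 6-12 rats 30 min before testing. Vehicle controls received 1% methyl cellulose in 0.5% saline. Read-out was the number of shocks taken.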

The subject of assay [2] is Mus musculus. Briefly: Compound was evaluated for horizontal wire test and percent of mice not grasping wire, it was administered perorally. Conditions: po.
In assay [3] the test system is Mus musculus. Briefly: Compound was evaluated for horizontal wire test and percent of mice not grasping wire, it was administered intraperitoneally. Particulars: ip.
Assay [4] has as its system Mus musculus. Briefly: Effective dose required for the percentage change in seizure threshold by anti-pentylenetetrazole test in mouse when administered perorally. In kind it is functional. Conditions: po. Summed up:
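Male CD-1 mice (18-24 g), groups of 10, dosed orally 60 min before testing. Lightly restrained mice received PTZ (8 mg/mL) by tail-vein infusion at 0.5 mL/min. Time to tonic hindlimb extension was converted to a PTZ threshold dose (mg/kg). Effect was expressed as % change in seizure threshold versus controls, with a two-tailed Student's t test.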

Assay [5] is filed under the species Rattus norvegicus. Briefly: Evaluated for shock induced suppression of drinking by rat vogel test and number of shocks taken were reported. In kind it is functional. Summed up: (§1)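 Rats deprived of water, allowed 4 h drinking, then withdrawn overnight. On test day, free drinking for 30 s, then a mild footshock (0.225 mA, 0.5 s) for every 5 s of accumulated drinking in a 3 min session. Count of shocks taken recorded. Drug given ip to groups of 6-12 rats 30 min before testing; vehicle 1% methyl cellulose in 0.5% saline.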

The test system of assay [6] is Mus musculus. Briefly: Percentage change in seizure threshold by pentylenetetrazole infusion method in mouse at a dose of 100 mg/Kg administered perorally. In kind it is functional.
Assay [7] addresses GABA-A receptor; anion channel. Briefly: Displacement of [3H]flunitrazepam from GABA-A Benzodiazepine receptor of rat brain membranes. In kind it is cell membranes, Membrane. Summed up:
(§2)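 Well-washed, frozen rat whole brain membranes incubated with 0.5 nM [3H]flunitrazepam; nonspecific binding defined with 10 µM clonazepam. IC50 from log concentration vs percent inhibition curves, Ki via Cheng-Prusoff; triplicate determinations.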
Background: Loss of bound radioactivity is the signal in a displacement assay; it reports binding, not function.

Assay [8] deals with Mus musculus. Briefly: Percent of mice not grasping wire at a dose of 300 mg/Kg administered intraperitoneally in horizontal wire test. The format is functional.
In assay [9] the test system is Rattus norvegicus. Briefly: Compound was administered at a dose of 10 mg/Kg intraperitoneally and was evaluated for shock induced suppression of drinking by rat vogel test and number of shocks taken were reported. The format is functional. Summed up:
as §1

For assay [10], the system named is Mus musculus. In words: Percentage change in seizure threshold by anti-pentylenetetrazole test in mouse at a dose of 30 mg/Kg administered perorally; Inactive. The format is functional, organism-based.
In assay [11] the test system is Mus musculus. In words: Percent of mice not grasping wire at a dose of 30 mg/Kg administered intraperitoneally in horizontal wire test; Inactive. The format is functional, organism-based.
Assay [12] concerns Mus musculus. In words: Percentage change in seizure threshold by pentylenetetrazole infusion method in mouse at a dose of 30 mg/Kg administered perorally; Inactive. The format is functional, organism-based.
Assay [13] has as its system GABA-A receptor; anion channel. Briefly: Displacement of [3H]flunitrazepam from GABA-A Benzodiazepine receptor of rat brain membranes (insoluble). In kind it is cell membranes, Membrane. Summed up: as §2
Assay [14] concerns Mus musculus. Briefly: Percentage change in seizure threshold by pentylenetetrazole infusion method in mouse at a dose of 30 mg/Kg administered perorally. The format is functional.
Assay [15] concerns GABA-A receptor; anion channel. Briefly: Displacement of [3H]flunitrazepam from GABA-A Benzodiazepine receptor of rat brain membranes (Insoluble). In kind it is cell membranes, Membrane. Summed up:
as §2

The subject of assay [16] is Mus musculus. In words: Percentage change in seizure threshold by anti-pentylenetetrazole test in mouse at a dose of 100 mg/Kg administered perorally; Inactive. In kind it is functional, organism-based.
Assay [17] concerns Mus musculus. In words: Percent of mice not grasping wire at a dose of 30 mg/Kg administered intraperitoneally in horizontal wire test. The format is functional.
The subject of assay [18] is Mus musculus. Briefly: Percentage change in seizure threshold by anti-pentylenetetrazole test in mouse at a dose of 30 mg/Kg administered perorally. In kind it is functional.
The subject of assay [19] is Rattus norvegicus. Briefly: Compound was administered at a dose of 20 mg/Kg intraperitoneally and was evaluated for shock induced suppression of drinking by rat vogel test and number of shocks taken were reported; Inactive. In kind it is functional, organism-based. Summed up: as §1

What is called ED50 is the dose at which the effect has come halfway, by size or by number of responders. The low end stands for an effect at a small dose, the high end for a need for a large dose. In assay [1], `CN1C(=O)CN=C(c2ccccc2)c2cc(Cl)ccc21` [DIAZEPAM] had a No. of shocks of 21.2. For the same compound, the 50% effective dose (ED50) in assay [2] was determined as 3.8 mg/kg; in [3], 3.1 mg/kg; in assay [4] it was 1.5 mg/kg.
Usually Ki stands for a measure of affinity in units of concentration, obtained from inhibition or displacement. Lower therefore signals a stronger hold on the target. With `Cc1nc2ccsc2c2[nH]n(-c3ccc(Cl)cc3)c(=O)c12`, the No. of shocks in [5] was determined as 6.1. For the same compound, the Change in assay [6] is 57%. In assay [7], this compound had an inhibitory constant (Ki) of 1 µM.
In assay [8], `O=C1C2C=Nc3ccccc3C2=NN1c1ccc(Cl)cc1` (centres undefined) [CGS-9896] yielded an Activity of 30%. The No. of shocks in [9] came out at 12.7. Further, it took a dose of 3.5 mg/kg to reach the 50% effect level in [4] (ED50). In assay [7], this compound returned a Ki of 0.00035 µM.
In turn, `Cn1ncc2cc3c(cc21)ncc1c(=O)n(-c2ccc(Cl)cc2)[nH]c13` came in with a No. of shocks in [5] of 9. For the same compound, the Change entry in [10] is “inactive”. This compound showed a Ki in assay [7] of 0.014 µM.
With `Cn1cc2c(ccc3ncc4c(=O)n(-c5ccc(Cl)cc5)[nH]c4c32)n1`, the No. of shocks in assay [5] is recorded as 5.7. Moreover, the outcome in [11] was inactive. The Change result in [10] is “inactive”. In assay [7], this compound had a Ki of 0.00046 µM.
In the case of `Clc1ccc(-n2nc3c(cnc4ccsc43)c2Cl)cc1`, the No. of shocks in assay [5] was 13.7. The Change entry in [12] is “inactive”. Besides, in [13], the inhibition constant (Ki) result was “Insoluble”.
For `Cn1c2c(cnc3ccsc32)c(=O)n1-c1ccc(Cl)cc1`, the No. of shocks in assay [5] is reported as 8.6. Also, in assay [12], the Change result is “inactive”. The Ki in assay [7] is 2.6 µM.
`O=c1c2c(-c3ccccc3)nc3ccsc3c2[nH]n1-c1ccc(Cl)cc1` came in with a No. of shocks in assay [5] of 6.7. For the same compound, in [7], the inhibition constant Ki is greater than 1000 µM. In addition, in assay [14], the Change was 18%.
In assay [5], `COc1c2cnc3ccsc3c2nn1-c1ccc(Cl)cc1` registered a No. of shocks of 13.4. For the same compound, the Change result in assay [12] was “inactive”. Further, the inhibition constant (Ki) result in [15] is on record as “Insoluble”.
Turning to `Cn1cc2ccc3ncc4c(=O)n(-c5ccc(Cl)cc5)[nH]c4c3c2n1`, the No. of shocks in assay [5] was found to be 7. In addition, the result in assay [11] was inactive. In assay [7], this compound gave an inhibition constant Ki of 0.00029 µM.
As to `Cn1cc2c(=O)n(-c3ccc(Cl)cc3)nc-2c2sccc21`, the No. of shocks in [5] is recorded as 16.8. Further, the Change result in [12] is “inactive”. In addition, the result in assay [11] was inactive. Moreover, the Ki entry in assay [15] is reported as “Insoluble”.
The compound `O=c1c2cnc3ccsc3c2[nH]n1-c1ccc(Cl)cc1` came in with a No. of shocks in assay [5] of 14. Also, the Change entry in assay [16] was “inactive”. The result in assay [11] was inactive. In addition, in assay [7], the inhibition constant (Ki) is 0.00046 µM.
`Cn1c2ccccc2c2ncc3c(=O)n(-c4ccc(Cl)cc4)[nH]c3c21` gave a No. of shocks in assay [5] of 10. The same compound returned an Activity in assay [17] of 25%. Further, the Ki entry in [13] was “Insoluble”.
In assay [5], `Cc1[nH]sc2ncc3c(=O)n(-c4ccc(Cl)cc4)nc3c12` registered a No. of shocks of 11.9. Besides, in assay [11], the result was inactive. For the same compound, the Change in assay [6] stood at 48%. In assay [7], the affinity, expressed as Ki, was 0.099 µM.
`Cn1ncc2c3c(ccc21)ncc1c(=O)n(-c2ccc(Cl)cc2)[nH]c13` had a No. of shocks in assay [5] of 13. Besides, the outcome in assay [11] was inactive. Further, the Change in [18] came to 37%. The same compound returned a Ki in [7] of 0.0024 µM.
For the compound `Cn1ncc2ccc3ncc4c(=O)n(-c5ccc(Cl)cc5)[nH]c4c3c21`, the No. of shocks in assay [5] came out at 13. Also, the outcome in assay [11] was inactive. Further, the Change result in assay [10] was “inactive”. Further, in assay [7], the affinity corresponds to a Ki of 0.012 µM.
In [5], `O=c1c2cnc3c4ccccc4sc3c2[nH]n1-c1ccc(Cl)cc1` registered a No. of shocks of 14.1. Moreover, the Change result in assay [12] was “inactive”. Further, in assay [11], the outcome was inactive. In assay [7], this compound registered an inhibition constant Ki of 0.81 µM.
Compound `CCc1cc2c(ncc3c(=O)n(-c4ccc(Cl)cc4)[nH]c32)s1` came in with a No. of shocks in [5] of 14.4. Further, in assay [12], the Change result was “inactive”. In addition, the result in [11] was inactive. The compound further came in with a Ki in [7] of 0.0018 µM.
For the compound `Cc1ccc2c(ncc3c(=O)n(-c4ccc(Cl)cc4)[nH]c32)n1`, the Change result in [16] is “inactive”. For the same compound, the No. of shocks entry in assay [19] is “inactive”. The compound also gave a Ki in [7] of 11 µM.
`Oc1c2cnc3cscc3c2nn1-c1ccc(Cl)cc1` showed a No. of shocks in [5] of 17. Further, in assay [11], the outcome was inactive. In assay [18], this compound showed a Change of 47%. Moreover, in [7], the affinity corresponds to a Ki of 0.00032 µM.
`Cn1cnc2c3c(ccc21)ncc1c(=O)n(-c2ccc(Cl)cc2)[nH]c13`: the No. of shocks in assay [5] was 12. For the same compound, the result in assay [11] was inactive. In [7], this compound registered a Ki of 0.0018 µM.
